Structures are written as SMILES. ≈ marks a conversion by molar mass, not a printed value. Calls of active or inactive are those of the source. The calls are words filed in the database; no cut-off is given here.

The test system of assay [1] is Mycobacterium tuberculosis. The assay is described as follows: Antimycobacterial activity against pan-susceptible Mycobacterium tuberculosis H37Rv ATCC 27294 after 7 days by resazurin microtitre assay. The class given is functional. The method in brief:
(§1)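 REMA MIC. Strains kept on Ogawa-Kudoh medium 14 days at 37 °C. Suspension vortexed and adjusted to McFarland tube 1 (3.2 × 10^6 cfu/mL), then diluted 1:20 in Middlebrook 7H9 with 10% OADC and glycerol. Compounds tested from 100 ug/mL down to 0.19 ug/mL. Incubated 7 days at 37 °C, resazurin added, 2 more days at 37 °C; colour change read.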

Assay [2] relates to Mycobacterium tuberculosis. The assay is described as follows: Antimycobacterial activity against pan-susceptible Mycobacterium tuberculosis H37Rv. The class given is functional. In a few lines: as §1
Assay [3] has as its system PBMC. The assay is described as follows: Cytotoxicity against human PBMC after 72 hrs by alamar blue assay. It is filed as cell-based. In a few lines:
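Alamar Blue assay on human PBMC. Compounds at 0.048 to 25 µg/mL in DMSO (0.1%) added after 24 h and exposed 72 h. Resazurin added 24 h before the end. Absorbance read at 570 and 595 nm, medium blank subtracted, and % reduced computed with correction factor R0. Effect expressed as percentage of control.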

Turning to `CC1CC2=C(O1)c1ccccc1C(=O)C2=O` (stereo not drawn), in assay [1] (H37Rv ATCC 27294, 168 h), the MIC stood at 14.5 µM (≈ 3.11 µg/mL).
In assay [2], `CC(C)CCc1c2[nH]c3ccccc3nc-2c2c(c1=O)CCCC2` displayed an MIC of no more than 3 µg/mL.
`CC1(C)CCc2c(c3ccccc3c3nc(-c4ccc(C#N)cc4)oc23)O1`: the MIC in assay [1] (H37Rv ATCC 27294, 168 h) was determined as 17.6 µM (≈ 6.24 µg/mL).
In assay [3], `CC1(C)CCc2c(c3ccccc3c3nc(-c4ccc(C#N)cc4)[nH]c23)O1` came in with an IC50 greater than 25 µg/mL. In addition, the MIC result in assay [1] was “inactive”.
As to `CC1(C)CCc2c(c3ccccc3c3nc(-c4ccccc4)[nH]c23)O1`, in assay [3], the IC50 is greater than 25 µg/mL. In addition, in assay [1] (H37Rv ATCC 27294, 168 h), the MIC was greater than 304 µM.
`C=CCC1Cc2c(c3ccccc3c3nc4ccccc4nc23)OC1(C)C` (stereo not drawn) returned an MIC in assay [2] of 0.78 µg/mL (≈ 2.2 µM).
For `CC1(C)CCc2c(c3ccccc3c3nc(-c4ccccc4Br)[nH]c23)O1`, the IC50 in assay [3] is greater than 25 µg/mL. Also, the MIC in assay [1] (H37Rv ATCC 27294, 168 h) stood at 7.6 µM (≈ 3.1 µg/mL).
For the compound `Cc1ccc(-c2nc3c([nH]2)c2c(c4ccccc43)OC(C)(C)C2)cc1`, the MIC in assay [1] (H37Rv ATCC 27294, 168 h) was greater than 304 µM.
As for `CC1(C)CCc2c(c3ccccc3c3nc(-c4ccc(C(F)(F)F)cc4)[nH]c23)O1`, the MIC entry in assay [1] is “inactive”.
Take `CC1(C)Cc2c(c3ccccc3c3nc(-c4ccc([N+](=O)[O-])cc4)oc23)O1`: the MIC in assay [1] (H37Rv ATCC 27294, 168 h) is greater than 278 µM.
`CC1(C)CCc2c(c3ccccc3c3nc(-c4cccc(F)c4)[nH]c23)O1` registered an IC50 in assay [3] greater than 25 µg/mL. In assay [1] (H37Rv ATCC 27294, 168 h), this compound registered an MIC of 9 µM (≈ 3.12 µg/mL).
Take `CC1(C)CCc2c(c3ccccc3c3nc(-c4cccc([N+](=O)[O-])c4)[nH]c23)O1`: the IC50 in assay [3] was greater than 25 µg/mL. In assay [1], the MIC result is “inactive”.
Consider `CC1(C)CCc2c(c3ccccc3c3nc(-c4cccc(Br)c4)[nH]c23)O1`, for which the IC50 in assay [3] is greater than 25 µg/mL. The same compound showed an MIC in assay [1] (H37Rv ATCC 27294, 168 h) of 15.3 µM (≈ 6.23 µg/mL).
In assay [1] (H37Rv ATCC 27294, 168 h), `C=CCC1=C(O)C(=O)c2ccccc2C1=O` came in with an MIC of 467 µM (≈ 100 µg/mL).
The same measure, in the same setting: the same measure for `CC1(C)CCc2c(c3ccccc3c3nc(-c4ccc([N+](=O)[O-])cc4)[nH]c23)O1`: 268 µM (≈ 100 µg/mL).
In assay [3], `CC1(C)CCc2c(c3ccccc3c3nc(-c4ccc(Cl)cc4)[nH]c23)O1` had an IC50 greater than 25 µg/mL. The compound further came in with an MIC in assay [1] (H37Rv ATCC 27294, 168 h) of 34.4 µM (≈ 12.5 µg/mL).
The like results for `CC1(C)CCc2c(c3ccccc3c3nc(-c4ccc(F)cc4)[nH]c23)O1` were, in that order, greater than 25 µg/mL and 72.2 µM (≈ 25 µg/mL).
`NNC(=O)c1ccncc1` [ISONIAZID] returned an MIC in assay [1] (H37Rv ATCC 27294, 168 h) of no more than 0.4 µM.
On the same count and under the same terms, the same measure for `CO[C@H]1/C=C/O[C@@]2(C)Oc3c(C)c(O)c4c(O)c(c(/C=N/N5CCN(C)CC5)c(O)c4c3C2=O)NC(=O)/C(C)=C\C=C\[C@H](C)[C@H](O)[C@@H](C)[C@@H](O)[C@@H](C)[C@H](OC(C)=O)[C@@H]1C` [RIFAMPIN]: no more than 0.1 µM.
The same measure, in the same setting: the same measure for `COc1ccccc1-c1nc2c([nH]1)c1c(c3ccccc32)OC(C)(C)CC1`: 17.4 µM (≈ 6.24 µg/mL).
`CC1(C)CCc2c(c3ccccc3c3nc(-c4ccccn4)[nH]c23)O1` came in with an MIC in assay [1] (H37Rv ATCC 27294, 168 h) of 75.9 µM (≈ 25 µg/mL).
The same measure, in the same setting: the same measure for `Cc1ccccc1-c1nc2c([nH]1)c1c(c3ccccc32)OC(C)(C)CC1`: 9 µM (≈ 3.08 µg/mL).
On the same count and under the same terms, the same measure for `CC1(C)CCc2c(c3ccccc3c3nc(-c4cccc(C#N)c4)oc23)O1`: 35.2 µM (≈ 12.5 µg/mL).
Take `CC1(C)CCc2c(c3ccccc3c3nc(-c4cnc5ccccc5c4)[nH]c23)O1`: the MIC result in assay [1] is “inactive”.
Take `CC1(C)CCc2c(c3ccccc3c3nc(-c4ccc(Br)cc4)[nH]c23)O1`: the IC50 in assay [3] is greater than 25 µg/mL. Also, the MIC entry in assay [1] is “inactive”.
As for `CC1(C)CCc2c(c3ccccc3c3nc(-c4ccccc4C(F)(F)F)[nH]c23)O1`, inhibition of growth in assay [1] (H37Rv ATCC 27294, 168 h) (MIC) required 4 µM (≈ 1.59 µg/mL).
Still for that read-out and setting: in the case of `CC1(C)CCc2c(c3ccccc3c3nc(-c4cccc(C(F)(F)F)c4)[nH]c23)O1` it was 4 µM (≈ 1.59 µg/mL).
As for `CC1(C)CCc2c(c3ccccc3c3nc(-c4cccnc4)[nH]c23)O1`, in assay [1], the MIC entry was “inactive”.
In turn, `CC1(C)CCc2c(c3ccccc3c3nc(-c4ccccc4C#N)oc23)O1` returned an MIC in assay [1] (H37Rv ATCC 27294, 168 h) of 35.2 µM (≈ 12.5 µg/mL).
Same read-out and setting: in the case of `CC1Cc2c(c3ccccc3c3nc(-c4ccc([N+](=O)[O-])cc4)oc23)O1` (stereo not drawn) it was greater than 289 µM.
Regarding `CC1(C)CCc2c(c3ccccc3c3nc(-c4ccccc4[N+](=O)[O-])[nH]c23)O1`, the IC50 in assay [3] is greater than 25 µg/mL. Further, inhibition of growth in assay [1] (H37Rv ATCC 27294, 168 h) (MIC) required 268 µM (≈ 100 µg/mL).
The like results for `CC1(C)CCc2c(c3ccccc3c3nc(-c4cc5ccccc5cn4)[nH]c23)O1` were, in that order, greater than 25 µg/mL and 16.4 µM (≈ 6.22 µg/mL).
On to `CC1(C)CCc2c(c3ccccc3c3nc(-c4cccc(C#N)c4)[nH]c23)O1`, for which the IC50 in assay [3] was greater than 25 µg/mL. Moreover, the MIC entry in assay [1] was “inactive”.
`CC1(C)Cc2c(c3ccccc3c3nc(-c4ccccc4)[nH]c23)O1` registered an IC50 in assay [3] greater than 25 µg/mL. The compound further showed an MIC in assay [1] (H37Rv ATCC 27294, 168 h) greater than 318 µM.
For the compound `Cc1ccc(-c2nc3c(o2)c2c(c4ccccc43)OC(C)(C)C2)cc1`, the MIC in assay [1] (H37Rv ATCC 27294, 168 h) was greater than 304 µM.
